17 compounds from PubChem BioAssay can be followed below.

A short description of test [1]: RPL19A-GFP modulators, yeast TOR pathway, confirmation, cell-based, S. cerevisiae, flow cytometry, cherry picks, mother/daughter gates (AID 2270;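 active = GFP response below 50% of the DMSO control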). The conditions noted are these: S. cerevisiae RPL19A-GFP strain, 3 h, at 10 µM, stronger effect = lower value, 100 = same GFP as DMSO wells. In general terms: In flow cytometry, cells or beads pass a laser one at a time.
Test [2] in a line: LAP4-GFP expression modulators in yeast, confirmation, cell-based, cherry picks, flow cytometry, mother/daughter gates (AID 2271;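 active = GFP response above 150% of the DMSO control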;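 note: ratio of sample to DMSO plate mean so 100% equals DMSO level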). The conditions noted are these: S. cerevisiae LAP4-GFP strain, 3 h, at 10 µM, stronger effect = higher value, 100 means same as DMSO control. An outline of the steps: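 Measured by: GFP by flow cytometry. Test system: GFP-fusion yeast strain. Input: yeast cells seeded at OD600 of 0.2. Timing: 30 °C, 3 h compound incubation, rotating. Buffer or medium: synthetic complete medium for yeast. Benchmarks: DMSO-only negative wells, rapamycin 400 ng/mL positive wells. Compound: 10 µM single dose.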

Test [3] is described as follows: modulators of MEP2-GFP levels in yeast, confirmation, S. cerevisiae, flow cytometry GFP, cherry picks (AID 2272;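 active = GFP response above 150% of the DMSO control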;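 note: ratio of well signal to plate DMSO mean so 100% equals DMSO level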). The settings on record: S. cerevisiae MEP2-GFP strain, 3 h, at 10 µM, stronger effect = higher value.
A short description of test [4]: AGP1-GFP expression modulators, hit retest, confirmation, cell-based, flow cytometry, S. cerevisiae, cherry picks (AID 2273).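 Note: median GFP channel fluorescence over the whole cell population gate.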 The settings on record: S. cerevisiae AGP1-GFP strain, 3 h, at 10 µM.
Test [5] in a line: modulators of CIT2-GFP expression in yeast, confirmation, S. cerevisiae, GFP fusion, cherry picks, mother/daughter gates (AID 2274). The settings on record: S. cerevisiae CIT2-GFP strain, flow cytometry, 3 h, at 10 µM, stronger effect = higher value.
The mark [6] stands for this setting: measured here: daughter cell gate.
[7] abbreviates: measured here: mother cell gate.
Where [8] appears, read: measured here: daughter cell gate response.
[9] abbreviates: measured here: mother cell gate response.

Activity calls are given as the source filed them.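 Rule for the calls, unless noted: active = GFP response above 150% of the DMSO level; inconclusive = fewer than 70 events counted for a yeast strain; inactive = the rest.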

As for `Cc1nc(Sc2ccccc2)c(C#N)c(C)c1[N+](=O)[O-]`, the GFP response vs DMSO in test [1] is 98.2% (inactive); in test [1] (setting [6]), 99.4%; in test [1] (setting [7]), 96.6%; in test [3] it was 109% (inactive). Also, the GFP response relative to DMSO in test [2] is 94.1% (inactive); in test [2] (setting [8]) it was 92.8%; in test [2] (setting [9]) it was 91.9%. For the same compound, the GFP response, % of DMSO is 88.4% (inactive) in test [4], 115% (inactive) in test [5], 117% in test [5] (setting [6]) and 113% in test [5] (setting [7]).

As to `CNC(=O)/C(C#N)=C/c1c(N2CCCCCC2)nc2ccccn2c1=O`, the GFP response vs DMSO was 98.7% (inactive) in test [1], 100% in test [1] (setting [6]), 98.2% in test [1] (setting [7]) and 112% (inactive) in test [3]. The results for the GFP response relative to DMSO in test [2], in test [2] (setting [8]) and in test [2] (setting [9]) were 104% (inactive), 104% and 106%, respectively. Besides, the GFP response, % of DMSO in test [4] was 98.6% (inactive); in test [5] it was 108% (inactive); in test [5] (setting [6]) it was 110%; in test [5] (setting [7]), 108%.

For `COc1cccc2c1Oc1ncccc1N(C(=O)CCC(=O)NCc1ccccc1)C2`, the GFP response vs DMSO is 99.2% (inactive) in test [1], 98.1% in test [1] (setting [6]), 101% in test [1] (setting [7]) and 103% (inactive) in test [3]. For the same compound, the GFP response relative to DMSO is 97% (inactive) in test [2], 95.9% in test [2] (setting [8]) and 97.3% in test [2] (setting [9]). Also, the GFP response, % of DMSO in test [4] is 102% (inactive); in test [5], 98.8% (inactive); in test [5] (setting [6]), 99.2%; in test [5] (setting [7]) it was 98.1%.

`Cc1cc(N2CCN(C(=O)c3ccco3)CC2)n2ncc(-c3ccccc3)c2n1`: the GFP response vs DMSO in test [1] was 108% (inactive); in test [1] (setting [6]), 90.8%; in test [1] (setting [7]), 101%; in test [3], 116% (inactive). The GFP response relative to DMSO in test [2] is 108% (inactive); in test [2] (setting [8]), 96%; in test [2] (setting [9]), 105%. The GFP response, % of DMSO in test [4] is 106% (inactive); in test [5], 118% (inactive); in test [5] (setting [6]), 95.8%; in test [5] (setting [7]), 107%.

As for `Clc1ccc(-c2nnnn2-c2ccc(Cl)cc2)cc1`, the GFP response vs DMSO is 101% (inactive) in test [1], 102% in test [1] (setting [6]), 100% in test [1] (setting [7]) and 99.3% (inactive) in test [3]. The GFP response relative to DMSO is 97.7% (inactive) in test [2], 102% in test [2] (setting [8]) and 96.4% in test [2] (setting [9]). Also, the GFP response, % of DMSO in test [4] is 95.9% (inactive); in test [5], 100% (inactive); in test [5] (setting [6]) it was 101%; in test [5] (setting [7]), 99.3%.

Take `CC(C)C(=O)NC(c1cccs1)c1cc([N+](=O)[O-])c2cccnc2c1O` (configuration not stated): the GFP response vs DMSO in test [1] is 95.8% (inactive); in test [1] (setting [6]), 95.2%; in test [1] (setting [7]), 95.8%; in test [3], 94.7% (inactive). Also, the values for the GFP response relative to DMSO in test [2], in test [2] (setting [8]) and in test [2] (setting [9]) were 101% (inactive), 99.1% and 99.4%, respectively. The GFP response, % of DMSO in test [4] was 101% (inactive); in test [5], 98.8% (inactive); in test [5] (setting [6]) it was 101%; in test [5] (setting [7]), 99.3%.

Turning to `COCCCN1C(=O)C2C(C(=O)Nc3cc(C)cc(C)c3)C3C=CC2(O3)C1C(=O)NC1CCCCC1` (configuration not stated), the GFP response vs DMSO in test [1] was 100% (inactive); in test [1] (setting [6]), 101%; in test [1] (setting [7]), 101%; in test [3] it was 102% (inactive). Besides, the GFP response relative to DMSO was 95% (inactive) in test [2], 100% in test [2] (setting [8]) and 98.3% in test [2] (setting [9]). For the same compound, the GFP response, % of DMSO was 96.7% (inactive) in test [4], 112% (inactive) in test [5], 105% in test [5] (setting [6]) and 114% in test [5] (setting [7]).

Consider `CCSc1nnc(NC(=O)c2ccccn2)s1`, for which the GFP response vs DMSO in test [1] is 101% (inactive); in test [1] (setting [6]) it was 100%; in test [1] (setting [7]) it was 99.8%; in test [3], 122% (inactive). Also, the GFP response relative to DMSO is 257% (active) in test [2], 223% in test [2] (setting [8]) and 254% in test [2] (setting [9]). The GFP response, % of DMSO in test [4] is 93.8% (inactive); in test [5], 97.8% (inactive); in test [5] (setting [6]), 104%; in test [5] (setting [7]) it was 91%.

`CC(C)C(=O)Nc1ccc(NC(=O)c2cc3ccccc3o2)cc1`: the GFP response vs DMSO in test [1] is 99.6% (inactive); in test [1] (setting [6]), 100%; in test [1] (setting [7]) it was 98.6%; in test [3], 99.3% (inactive). For the same compound, the values for the GFP response relative to DMSO in test [2], in test [2] (setting [8]) and in test [2] (setting [9]) were 102% (inactive), 101% and 102%, respectively. Besides, the GFP response, % of DMSO in test [4] is 99.1% (inactive); in test [5], 100% (inactive); in test [5] (setting [6]), 97.6%; in test [5] (setting [7]), 100%.

Take `Cc1cc(OCc2ccc(C(=O)NN=C3CCCC3)cc2)ccc1Cl`: the GFP response vs DMSO was 103% (inactive) in test [1], 98.7% in test [1] (setting [6]), 96.1% in test [1] (setting [7]) and 120% (inactive) in test [3]. Also, the results for the GFP response relative to DMSO in test [2], in test [2] (setting [8]) and in test [2] (setting [9]) were 132% (inactive), 116% and 135%, respectively. In addition, the GFP response, % of DMSO is 101% (inactive) in test [4], 95.2% (inactive) in test [5], 91.5% in test [5] (setting [6]) and 89.1% in test [5] (setting [7]).

For `O=C1C(CSCc2ccccc2)NC(=S)N1c1ccccc1` (configuration not stated), the GFP response vs DMSO in test [1] was 102% (inactive); in test [1] (setting [6]), 102%; in test [1] (setting [7]), 101%; in test [3], 98.8% (inactive). The GFP response relative to DMSO in test [2] is 122% (inactive); in test [2] (setting [8]), 120%; in test [2] (setting [9]) it was 128%. Also, the GFP response, % of DMSO was 98.1% (inactive) in test [4], 99.7% (inactive) in test [5], 102% in test [5] (setting [6]) and 94.7% in test [5] (setting [7]).

As for `COC(=O)c1ccc(CS(=O)(=O)c2ccc(F)cc2)o1`, the GFP response vs DMSO in test [1] was 97.8% (inactive); in test [1] (setting [6]), 98.1%; in test [1] (setting [7]), 95.9%; in test [3] it was 103% (inactive). Further, the GFP response relative to DMSO in test [2] is 98.9% (inactive); in test [2] (setting [8]) it was 99%; in test [2] (setting [9]) it was 98.4%. Moreover, the GFP response, % of DMSO was 102% (inactive) in test [4], 100% (inactive) in test [5], 99.3% in test [5] (setting [6]) and 98.2% in test [5] (setting [7]).

On to `O=S(=O)(c1ccccc1)c1ccc(C(F)(F)F)cn1`, for which the GFP response vs DMSO in test [1] was 97.6% (inactive); in test [1] (setting [6]), 98.3%; in test [1] (setting [7]), 97.8%; in test [3], 101% (inactive). The GFP response relative to DMSO in test [2] is 96.1% (inactive); in test [2] (setting [8]), 95.1%; in test [2] (setting [9]) it was 95.1%. For the same compound, the GFP response, % of DMSO in test [4] was 101% (inactive); in test [5], 95.9% (inactive); in test [5] (setting [6]), 96.8%; in test [5] (setting [7]), 95.7%.

Turning to `O=C1C2C3C=CC(C4CC34)C2C(=O)N1/N=C/c1ccc([N+](=O)[O-])o1` (configuration not stated), the GFP response vs DMSO in test [1] is 101% (inactive); in test [1] (setting [6]), 105%; in test [1] (setting [7]) it was 95.8%; in test [3], 106% (inactive). In addition, the GFP response relative to DMSO in test [2] is 129% (inactive); in test [2] (setting [8]) it was 122%; in test [2] (setting [9]), 120%. The GFP response, % of DMSO in test [4] is 101% (inactive); in test [5], 107% (inactive); in test [5] (setting [6]), 112%; in test [5] (setting [7]), 100%.

In the case of `COCCNc1c(-c2ccc(O)cc2)nc2ccc(Cl)cn12`, the GFP response vs DMSO in test [1] was 97.6% (inactive); in test [1] (setting [6]), 97.4%; in test [1] (setting [7]), 97.7%; in test [3], 98.3% (inactive). Further, the GFP response relative to DMSO is 99.2% (inactive) in test [2], 99.2% in test [2] (setting [8]) and 98.3% in test [2] (setting [9]). Besides, the GFP response, % of DMSO was 93.1% (inactive) in test [4], 98.3% (inactive) in test [5], 99.1% in test [5] (setting [6]) and 97.3% in test [5] (setting [7]).

Take `Cc1ccc(/C=C/C(=O)c2ccc(C)cc2)cc1`: the GFP response vs DMSO was 97.2% (inactive) in test [1], 96.2% in test [1] (setting [6]), 99.3% in test [1] (setting [7]) and 99.5% (inactive) in test [3]. Also, the GFP response relative to DMSO in test [2] was 98.8% (inactive); in test [2] (setting [8]), 99.3%; in test [2] (setting [9]) it was 96.5%. Besides, the GFP response, % of DMSO in test [4] was 98.2% (inactive); in test [5], 102% (inactive); in test [5] (setting [6]), 102%; in test [5] (setting [7]) it was 103%.

Regarding `O=[N+]([O-])c1cc(C(F)(F)F)ccc1Sc1ccccn1`, the GFP response vs DMSO in test [1] is 102% (inactive); in test [1] (setting [6]), 101%; in test [1] (setting [7]), 101%; in test [3], 102% (inactive). The GFP response relative to DMSO was 97.4% (inactive) in test [2], 98.7% in test [2] (setting [8]) and 98.3% in test [2] (setting [9]). Further, the GFP response, % of DMSO in test [4] was 99.2% (inactive); in test [5], 104% (inactive); in test [5] (setting [6]), 103%; in test [5] (setting [7]) it was 103%.
